Source: PubChem BioAssay
A selection: hits, their analogues and other compounds. The true share with any hit is near 0.62%.
PMI activator: activators of human PMI, primary screen, biochemical, fluorescence intensity, near-Km mannose 6-phosphate | activation factor at 20 µM | 0.005% of 190,000 active | AID 1214, 2008 | Mannose-6-phosphate isomerase (Homo sapiens), P34949 | purified human PMI, coupled resazurin fluorescence, 20 min; active compounds read high; 1 = vehicle control, 0 substrate-free wells;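 active = activation factor of 2 or more at 20 µM, relative to plate controls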
TNAP inh noacc: human TNAP enzyme inhibitors, primary screen, biochemical, luminescent, no phosphate acceptor, uHTS; purified TNAP, CDP-star luminescence, 30 min; inhibition, % at 20 µM; 0.26% of 200,000 active; AID 1012, 2008;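 active = tissue-nonspecific alkaline phosphatase inhibition above about 50% at 20 µM in the single-dose screen, limit read from the data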
Target sequence (P05186 whole entry, looked up): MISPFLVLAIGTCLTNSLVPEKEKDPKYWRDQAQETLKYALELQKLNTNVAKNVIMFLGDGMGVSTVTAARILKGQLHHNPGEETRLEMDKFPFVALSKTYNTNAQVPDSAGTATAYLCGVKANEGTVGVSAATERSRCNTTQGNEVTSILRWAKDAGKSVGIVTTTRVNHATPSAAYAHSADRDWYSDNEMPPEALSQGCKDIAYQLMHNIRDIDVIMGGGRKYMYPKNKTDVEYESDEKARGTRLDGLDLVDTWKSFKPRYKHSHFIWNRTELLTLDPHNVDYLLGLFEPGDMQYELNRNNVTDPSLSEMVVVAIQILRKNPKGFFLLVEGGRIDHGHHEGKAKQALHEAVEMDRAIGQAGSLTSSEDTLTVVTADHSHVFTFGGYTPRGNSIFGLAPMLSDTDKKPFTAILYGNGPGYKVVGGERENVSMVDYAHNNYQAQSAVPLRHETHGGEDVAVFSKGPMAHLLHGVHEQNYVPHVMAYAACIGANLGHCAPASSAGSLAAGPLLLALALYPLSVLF
TNAP act hi DEA: TNAP activators at high phosphate acceptor level, primary screen, biochemical, luminescence, uHTS; Alkaline phosphatase, tissue-nonspecific isozyme (Homo sapiens), P05186; purified TNAP, CDP-star luminescence, 1 M DEA, 30 min; active compounds read high; 0 = EDTA background, 1 = DMSO-only activity; activation factor at 20 µM; 200,000 tested, under 10 active; AID 1136, 2008;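 active = activation factor at least 2 at 20 µM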
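system = human TNAP | amount = enzyme diluted 1/800 final | reagent = 100 µM CDP-star substrate | signal = luminescent substrate turnover signal | dosing = one dose, 20 µM | benchmarks = EDTA negative control, DMSO positive control | measure = activation factor | timing = 30 min reaction, room temperature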
TNAP inh hiacc: human TNAP enzyme inhibitors, primary screen, biochemical, luminescent, high phosphate acceptor level, uHTS; 0.03% of 200,000 active; Alkaline phosphatase, tissue-nonspecific isozyme (Homo sapiens), P05186; purified TNAP, CDP-star luminescence, 1 M DEA; inhibition, % at 20 µM;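 active = over 50% inhibition of tissue-nonspecific alkaline phosphatase at 20 µM in the single-dose screen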
PMI act satM6P: human PMI activators, high substrate, primary screen, biochemical, fluorescence intensity, near-saturating mannose 6-phosphate; coupled PMI enzyme assay, resazurin fluorescence, 20 min; active compounds read high; 1 = untreated enzyme, 0 = substrate-free blank; activation factor at 20 µM; 0.34% of 190,000 active; Mannose-6-phosphate isomerase (Homo sapiens), P34949;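 active = activation factor of 2 or more at 20 µM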
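Test system: human phosphomannose isomerase with PGI, G6PDH, diaphorase coupling enzymes; amount: 15 ng/mL PMI; incubation: enzyme reaction with compound 20 min at room temperature; technique: resorufin fluorescence (Ex 544/Em 590 nm) from resazurin via diaphorase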
Of the large screens only hits and unclear results are named; the others gave an inactive call.

Cc1cc(-c2csc(N)n2)c(C)n1CCC(C)C	none
CCC(=O)n1nc(-c2ccc(OC)cc2)nc1SC	TNAP inh noacc 54.0
Cc1noc(NS(=O)(=O)c2ccc(NC(=O)CSc3n[nH]c(-c4ccccc4)n3)cc2)c1C	TNAP inh noacc 60.1
Cc1cc(C(=O)CN2CCCC2)c(C)n1-c1ccc(Cl)cc1	none
COc1ccccc1C(=O)Nc1ccc2c(c1)nc1n2CCSC1	TNAP inh noacc 67.6
Cc1onc(-c2ccccc2)c1C(=O)N(Cc1ccco1)Cc1cccs1	none
O=C(NCCCCNC(=O)C(F)(F)F)C(F)(F)F	none
CC1(C)CC(=O)c2cc(C(=O)Nn3cnnc3)c(=O)n(-c3ccccc3)c2C1	none
O=C1OCC(c2ccccc2)=C1c1ccc(S(=O)(=O)N2CCOCC2)s1	PMI act satM6P 2
N#C/C(=C\Nc1ccccc1O)c1nc2ccccc2o1	none
FC(F)(F)c1cc(-c2cccs2)n[nH]1	TNAP inh noacc 71.0
Nc1nc(-c2ccc3c(c2)CCC(=O)N3)cs1	none
S=c1[nH]nc(-c2ccco2)n1/N=C/c1ccc(Cl)cc1	TNAP inh noacc 54
CC(C)c1ccc(S(=O)(=O)c2ccc(NN)cc2)cc1	PMI act satM6P 2.2
COc1ccc(-n2c3c(cc(C(=O)NNc4ccccc4C)c2=O)C(=O)CC(C)(C)C3)cc1	PMI act satM6P 2
CC(C)Cc1nnc(NC(=O)CCC(=O)Nc2ccc(F)cc2)s1	TNAP inh noacc 51.1
COc1ccc(Br)cc1CNC(=O)CCNC(=O)Cn1ccc2ccccc2c1=O	none
Cc1ccc(CN2CCN(Cc3cccn3-c3nccs3)CC2CCO)cc1 (configuration not stated)	none
COc1ccc(C(=O)/C=C2\NCC3c4ccccc4CCN3C2=O)cc1 (configuration not stated)	PMI act satM6P 2.4
O=C(COC(=O)CCc1nc2ccccc2c(=O)[nH]1)NC(=O)NC1CCCC1	none
O=C(O)c1cccc(CSc2n[nH]c(-c3ccc(Cl)cc3Cl)n2)c1	TNAP inh noacc 95.9
O=C1CC(Nc2ccccc2)C(=O)N1c1ccc(N2CCOCC2)cc1 (configuration not stated)	none
CCOC(=O)C(C)On1c(-c2ccccc2)nc2ccc([N+](=O)[O-])cc21 (configuration not stated)	PMI act satM6P 2
CC(=O)c1sc2nc(-c3ccc(C)cc3)c3c(c2c1N)CCCC3	none
Oc1[nH]c2ccccc2c1N=NC(=S)NCCc1ccccc1	none
COc1ccc(C2CC(c3cccs3)=NN2c2nc(-c3ccccc3)cs2)cc1OC (configuration not stated)	PMI act satM6P 2.1
COc1ccc(/C=C(/NC(=O)c2ccccc2)C(=O)NC2CCS(=O)(=O)C2)cc1 (configuration not stated)	none
Cc1ccccc1NC(=O)N1CCN(S(=O)(=O)c2ccccc2)CC1	none
Cc1c(CCOC(=O)CC23CC4CC(CC(C4)C2)C3)sc[n+]1Cc1ccccc1	none
CC(=O)N1CCN(CC(=O)c2ccc(Br)cc2)CC1	PMI act satM6P 2.4
COC(=O)C1CC(O)CN1C(=O)NC1CCCCC1 (configuration not stated)	PMI act satM6P 2.4
C=CCNC(=O)/C(C#N)=C\c1cc(Cl)c(O)c(OCC)c1	none
CCc1ccccc1NC(=S)N(Cc1ccc(C(=O)O)cc1)Cc1ccc(OC)c(OC)c1	none
O=c1[nH]c(Cc2ccccn2)nc2scc(-c3ccccc3Cl)c12	PMI act satM6P 2.1
CCOCCCNC(=S)N1CCCN(c2nc3c(C)c(C)ccc3cc2C#N)CC1	none (no result: PMI activator, PMI act satM6P)
COc1ccc(/C=C(\C#N)C(=O)N2CCOCC2)cc1Br	none
COc1ccc(C2(CNS(=O)(=O)c3ccccc3)CCOCC2)cc1	none
O=C(CSc1n[nH]c(-c2ccccc2)n1)NC(=O)NCc1ccco1	TNAP inh noacc 63.2
COc1cc(/C=N/NC(=O)CC#N)cc(Br)c1O	none
Cc1ccc(NC(=O)c2ccc(Nc3c([N+](=O)[O-])cc([N+](=O)[O-])cc3[N+](=O)[O-])cc2)cc1	TNAP inh hiacc 53.7
O=C(/C=C/NCC(=O)c1ccccc1)c1ccc(Br)cc1	PMI act satM6P 2.1
CC[n+]1c(/C=C2\C=C(C)CC(C)(C)C2)sc2ccccc21	none
CCCCN1CN(S(=O)(=O)c2cccs2)c2nc3ccccc3nc21	PMI act satM6P 2.2
O=C(c1ccccc1)c1cn[nH]c1-c1ccccc1O	TNAP inh noacc 77.6
COc1ccc(Cl)cc1NC(=O)CCNC(=O)OCc1ccccc1	none
NC(=S)Nc1nc2ccccc2[nH]c1=O	TNAP inh noacc 70.7
Cc1ccc(S(=O)(=O)NNC(=O)C(=O)NNS(=O)(=O)c2ccc(C)cc2)cc1	none
CCOC(=O)C1(C)/C(=N/Nc2ccccc2)C(=O)C(=O)N1c1ccccc1 (configuration not stated)	PMI act satM6P 2.1
Cc1ccc2c(O)c(C)c(=O)[nH]c2n1	none
Cc1c(CCOC(=O)C23CC4CC(CC(C4)C2)C3)sc[n+]1CC#N	TNAP inh noacc 56.7
O=C(NC1CCCCC1)C1CC(O)CN1C(=O)OCc1ccccc1 (configuration not stated)	none
Oc1cc2c(cc1O)[C@@H](c1ccccc1)CNCC2	TNAP inh noacc 66
COc1ccc(OC)c(S(=O)(=O)Nc2ccc(O)c(Sc3ncn[nH]3)c2)c1	TNAP inh noacc 74.4
C=C1c2ccccc2NC(=O)N1c1ccc(OC)cc1	PMI act satM6P 2.5
O=c1[nH]c(SCc2ccc([N+](=O)[O-])cc2)nc2[nH]ncc12	none
CCO[C@@H]1OC(C(=O)NCc2ccccc2)=C[C@H](c2cn(C(C)=O)c3ccccc23)[C@H]1CCCO	none
COc1ccc(-c2cc(=O)[nH][nH]2)cc1	none
COc1ccc(-n2c3c(cc(C(=O)NNc4ccccc4)c2=O)C(=O)CC(C)(C)C3)cc1	PMI act satM6P 2.1
Cc1ccc(C(=O)n2nc(-n3cccc3)c3c(C)cc(C)nc32)cc1	TNAP inh noacc 58.0
CNc1sc(C(=O)c2ccccc2F)c(N)c1-c1nc2ccccc2s1	PMI act satM6P 2
N#C/C(=C\c1ccc(O)c(O)c1)C(=O)NCCCc1ccccc1	TNAP inh noacc 79.0
O=P(O)(O)c1ccccc1OCCCCCOc1ccccc1P(=O)(O)O	TNAP inh noacc 89
CCN1CCN(CC(=O)c2cc(Cl)ccc2Cl)CC1	PMI act satM6P 2
Cc1ccc(C(=O)Nc2cc([N+](=O)[O-])ccc2C)cc1	none
O=c1[nH]c2ccccc2nc1C(Cl)c1ccccc1 (configuration not stated)	PMI act satM6P 2.1
CCc1ccc(NC(=O)C(CC)c2ccccc2)cc1 (configuration not stated)	none
CC(=O)C1=C(C)N(Cc2ccccc2)C(=O)N[C@@H]1c1cccc(C(F)(F)F)c1	none
